PDI turbidity: blocks human protein disulfide isomerase activity. PDI insulin aggregation turbidity, A650, 90 min. inhibition, % at 10 µM. 350,000 compounds, 0.052% hits. AID 588391;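 active = mean inhibition across replicates of 30% or more, whatever share of single replicates reach that level; inconclusive = mean inhibition below 30% while every single replicate reaches 30%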
FGF22 binding: shifts melting point of recombinant human FGF22; recombinant FGF22 thermal shift, SYPRO orange fluorescence; percent of sucrose octasulfate shift, DMSO zero; activity (Tm shift, normalised), % at 9.99 µM; 340,000 compounds, 1.5% hits;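 active = mean Tm shift, scaled 0 neutral to 100 positive control, at about 1.3% or above, every replicate too, limit read from the data; inconclusive = no clear call, values can overlap the other calls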
ERp5 inh: blocks human ERp5 reductase activity on insulin; ERp5 insulin aggregation, absorbance 650 nm, 90 min; Q15084; 350,000 compounds, 0.05% hits; inhibition, % at 9.99 µM; AID 651711;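 active = mean replicate inhibition above about 25%, with every replicate also reaching it, limit read from the data, passing the limit was not always enough; inconclusive = only one of those two criteria met; inactive = neither criterion met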
S100A4 inh HTS: S100A4-myosin IIA interaction inhibition; P26447; S100A4/TAMRA-MyoIIA peptide fluorescence polarization; inhibition, % at 10.7 µM; 360,000 compounds, 0.14% hits; AID 652163;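 active = mean inhibition of at least 70% across replicates, with every replicate also reaching that level; inconclusive = mean inhibition reaches 70% but some replicates fall short; inactive = mean inhibition below 70%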
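Assay system: human S100A4 monomer with TAMRA-labelled myosin IIA peptide / Buffer or medium: Calcium-containing HEPES buffer, pH 7.2 / Reagent: TAMRA-labelled myosin IIA heavy-chain peptide probe, 5 nM / Compound: one dose per compound / Timing: polarization read 5 min after assay mix addition, stable 5–60 min / Benchmarks: neutral control DMSO, positive control TFP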
ERAP1 HTS inh: inhibitors of human ERAP1 aminopeptidase | recombinant ERAP1, Leu-AMC fluorescence, 60 min | inhibition, % at 10.7 µM | 340,000 compounds, 0.15% hits | AID 652197;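 active = mean replicate inhibition of at least 30%, or all replicates individually reaching that 30% level; inactive = mean below 30% and not every replicate reaching it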
Target sequence (Q9NZ08 whole entry, looked up): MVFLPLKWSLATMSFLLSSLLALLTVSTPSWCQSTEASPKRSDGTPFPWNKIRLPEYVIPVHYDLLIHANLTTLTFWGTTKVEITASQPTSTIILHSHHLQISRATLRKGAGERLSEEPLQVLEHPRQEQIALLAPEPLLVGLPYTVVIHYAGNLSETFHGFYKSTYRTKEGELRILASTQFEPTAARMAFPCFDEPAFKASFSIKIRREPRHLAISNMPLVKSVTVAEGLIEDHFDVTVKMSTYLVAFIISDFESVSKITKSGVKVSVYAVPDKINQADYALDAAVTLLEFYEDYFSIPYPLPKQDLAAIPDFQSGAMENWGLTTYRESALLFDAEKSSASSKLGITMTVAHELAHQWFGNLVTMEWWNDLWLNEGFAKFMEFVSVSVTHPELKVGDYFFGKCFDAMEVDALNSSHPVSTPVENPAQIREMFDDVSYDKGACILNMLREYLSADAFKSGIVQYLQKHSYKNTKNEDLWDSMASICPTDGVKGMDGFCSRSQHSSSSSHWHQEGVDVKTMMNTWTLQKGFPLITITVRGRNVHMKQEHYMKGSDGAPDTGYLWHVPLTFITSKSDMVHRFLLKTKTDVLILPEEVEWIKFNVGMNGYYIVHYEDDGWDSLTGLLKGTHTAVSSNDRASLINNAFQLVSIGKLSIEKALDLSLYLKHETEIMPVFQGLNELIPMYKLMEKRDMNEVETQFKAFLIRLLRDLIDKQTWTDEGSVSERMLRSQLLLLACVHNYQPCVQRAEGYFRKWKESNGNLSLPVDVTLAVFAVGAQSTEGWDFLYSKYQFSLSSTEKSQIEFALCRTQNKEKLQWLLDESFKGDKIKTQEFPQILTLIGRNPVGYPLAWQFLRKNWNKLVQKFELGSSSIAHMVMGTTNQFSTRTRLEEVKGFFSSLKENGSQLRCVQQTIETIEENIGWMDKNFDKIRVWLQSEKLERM
Each line names hits and unclear results; the compound was inactive in the other large screens. Many of the other results were omitted from the sample, so hits are more common in it than they were.

Cn1c(CCC(=O)Nc2ccc(S(C)(=O)=O)cc2)nc2cc(S(=O)(=O)N3CCOCC3)ccc21	none
O=C(C[C@@H]1CC[C@H]2[C@@H](COC[C@@H](O)CN2Cc2ccccc2)O1)NCCc1ccccc1	none (no result: PDI turbidity, FGF22 binding)
CCOc1ccccc1CN1CCN(Cc2ccc(C)o2)C(CCO)C1 (configuration not stated)	FGF22 binding 43
COc1ccc2ccc3cccc[n+]3c2c1	ERAP1 HTS inh 43
COCCN(C(=O)/C=C/c1ccccc1)c1c(N)n(Cc2ccccc2)c(=O)[nH]c1=O	FGF22 binding 43.2
Cc1cc2occ(CC(=O)NC3CCCc4ccccc43)c2cc1C (configuration not stated)	FGF22 binding 43
O=C(CSc1nc(-c2ccccc2Cl)ns1)c1ccc(Cl)cc1	none (no result: FGF22 binding, ERp5 inh, S100A4 inh HTS, ERAP1 HTS inh)
C[C@H]1CCCCO[C@H](CN(C)S(=O)(=O)c2ccc(F)cc2)[C@@H](C)CN([C@@H](C)CO)C(=O)c2cc(NS(=O)(=O)c3ccccc3)ccc2O1	S100A4 inh HTS 113 (no result: PDI turbidity)
Cc1cc2cc(CNC(=O)Cc3ccc([N+](=O)[O-])cc3)ccc2n1C	FGF22 binding 44
O=C(CNc1n[nH]c(=O)[nH]c1=O)N/N=C/c1ccccc1	none (no result: PDI turbidity)
CCNC(=O)[C@H]1N[C@H]2c3ccc(-c4cccc(C(=O)N(C)C)c4)c(=O)n3C[C@H]2[C@@H]1CO	S100A4 inh HTS 83 (no result: PDI turbidity)
Cc1cc(C(=O)CN2C(=O)NC(CC(C)C)C2=O)c(C)n1-c1ccccc1F (configuration not stated)	none
CCCCN1C(=O)C(CC(=O)NC2CCCC2)CC(C(=O)N(CC)CC)=C1C (configuration not stated)	none
N#C/C(=C/c1cccn1-c1cccc(C(=O)O)c1)c1ccc(Cl)cc1	FGF22 binding 43.6
N#Cc1c(Nc2ccc(F)cc2)sc(C(=O)c2ccc(F)cc2)c1N	none
CCNC(=O)[C@@H]1[C@@H](CO)[C@@H]2Cn3c(ccc(-c4ccc(OC)cc4)c3=O)[C@H]1N2CC1CC1	none (no result: PDI turbidity)
Cc1noc(C)c1NC(=O)Nc1ccc2c(c1)C(=O)N([C@H](C)CO)C[C@@H](C)[C@@H](CN(C)Cc1ccc(Cl)c(Cl)c1)OCCCC[C@H](C)O2	none (no result: PDI turbidity)
C/C(=N\NC(=O)CSc1nc2ccccc2[nH]1)c1ccncc1	FGF22 binding 43
O=C(CCc1ccccc1)NNC(=O)Nc1ccccc1	FGF22 binding 43
COc1cc(/C=N/NC(N)=S)ccc1OCc1ccc(C)cc1	none
COc1ccc2[nH]c(=O)c(CN(CC3CCCO3)S(=O)(=O)c3ccccc3)cc2c1 (configuration not stated)	FGF22 binding 44.1
CN1CCC[C@@H]1CCNC(=O)c1c(-c2ccc3c(c2)OCO3)noc1-c1ccsc1	none
COC(=O)c1c(-c2ccccc2)[nH]c(-c2nccc3ccccc23)c1C(=O)OC	none
CN1CCN(C(=O)C[C@@H]2CC[C@@H](NC(=O)c3ccc4c(c3)OCO4)[C@@H](CO)O2)CC1	none (no result: PDI turbidity)
CC(C)NC(=S)N/N=C1\CCCc2ccccc21	FGF22 binding 43
O=c1[nH]c(=O)c2cc([N+](=O)[O-])cc([N+](=O)[O-])c2[nH]1	FGF22 binding 43
CCCSc1nnc(-c2c[nH]c3ccccc23)n1C	none (no result: PDI turbidity)
O=C(Cn1cc(COc2c(Br)cc(F)cc2Br)nn1)c1ccc(O)cc1	none
O=C(Cc1ccccc1)N1CCN(C(=O)c2ccc([N+](=O)[O-])cc2)CC1	FGF22 binding 45
COc1ccccc1NS(=O)(=O)NC(=O)c1c(C)[nH]c2ccccc12	none
CCCCCc1ccc(-c2nnc(N)s2)cc1	FGF22 binding 43
N/C(=N\OC(=O)c1ccc(=O)n(Cc2ccc(Cl)cc2)c1)c1ccccn1	none
COc1cccc(C2c3c(C)nn(-c4ccc([N+](=O)[O-])cc4)c3N=C3C(=O)Nc4ccccc4N32)c1 (configuration not stated)	FGF22 binding 43
COc1ccc(-c2nc(NC(C)=O)sc2-c2ccc(OC)cc2)cc1	FGF22 binding 43.5
CCc1nnc(NC(=O)c2oc3ccccc3c2COC(C)C)s1	FGF22 binding 43
COc1ccc(C[C@H]2CN3C(=NC[C@@H]3Cc3ccc(O)cc3)N2C[C@H](C)NC(=O)CCC2CCCCC2)cc1	none
COCCn1c(SCC(=O)c2ccccc2)nc2c(c1=O)SCC2	FGF22 binding 43.0
C[C@@H]1CCCCO[C@@H](CN(C)C(=O)CCC(F)(F)F)[C@@H](C)CN([C@@H](C)CO)C(=O)c2cc(NS(=O)(=O)c3ccc(Cl)cc3)ccc2O1	ERp5 inh 70.2 (no result: PDI turbidity)
COc1ccc(-c2nc(CCl)cs2)cc1	FGF22 binding 43
Cc1cc(CSc2ccccc2)ccc1NC(=O)COc1ccccc1C	FGF22 binding 44
Cc1cccc(N2CCN(C(=S)c3ccccc3)CC2)c1	FGF22 binding 44
CCOc1ccc(CN(C)CC(=O)Nc2cc(C)c(C)cc2[N+](=O)[O-])cc1	FGF22 binding 43.1
CC[C@@]1(C(=O)OC)N[C@H](CN(C)C(=O)c2ccc(F)cc2)[C@@H]2C(=O)N(C)C(=O)[C@@H]21	none
CCC(=O)c1ccc(OCC(=O)OCC(=O)N(C)CC(=O)Nc2ccc(F)cc2)cc1	none
N#C/C(=C(/O)COC(=O)c1ccc(C#N)cc1)c1nc2ccccc2s1	FGF22 binding 44.1
COc1ccc(OCC(O)CN(CCO)CC(O)Cn2ccc3ccccc32)cc1 (configuration not stated)	FGF22 binding 43.1
CCOc1ccc(NC(=O)CC2C(=O)N(C)C(=S)N2Cc2ccc3c(c2)OCO3)cc1 (configuration not stated)	none (no result: FGF22 binding, ERp5 inh, S100A4 inh HTS, ERAP1 HTS inh)
O=c1c2ccccc2ncn1Cc1cccc2ccccc12	FGF22 binding 43
CN(C)c1cc[n+](CC(=O)Nc2ccc(OC(F)F)cc2)cc1	ERAP1 HTS inh 107
Cc1ccccc1P(=O)(c1ccccc1)c1ccccc1C	FGF22 binding 44
Fc1ccc(NC(=S)NN=Cc2ccccc2Cl)cc1	FGF22 binding 43
COc1ccc(CN(C)Cc2c(O)ccc3cc(Br)ccc23)cc1OC	FGF22 binding 1.7
COc1ccc(-c2cc(C)nc3c(-c4ccccc4)cnn23)cc1	FGF22 binding 43
C[C@@H]1CN([C@H](C)CO)C(=O)c2cc(C#CCN(C)C)cnc2O[C@H]1CN(C)Cc1cccc(F)c1	ERp5 inh 57 (no result: PDI turbidity)
Cc1c(C(=O)OCC(=O)Nc2ccc3c(c2)OCO3)cccc1[N+](=O)[O-]	none (no result: FGF22 binding, ERp5 inh, S100A4 inh HTS, ERAP1 HTS inh)
Cc1cccc(C(=O)Nc2ccc(NC(=O)c3cccc(C)c3)cc2)c1	none
CN(CCOC(=O)c1cccc(F)c1)Cc1ccccc1	FGF22 binding 43
O=C(c1ccccc1O)N1CCOCC1	FGF22 binding 43
N/C(=N\OC(=O)c1cccc(Cl)c1)c1cccnc1	none (no result: FGF22 binding, ERp5 inh, S100A4 inh HTS, ERAP1 HTS inh)
COc1ccc([N+](=O)[O-])cc1NCc1ccco1	none
